Test results published in ChEMBL document CHEMBL1135654, “Antitumor agents. 1. Synthesis, biological evaluation, and molecular modeling of 5H-pyrido[3,2-a]phenoxazin-5-one, a compound with potent antiproliferative activity” (J Med Chem, 2002).

What was measured:
CCRF-SB [1] = test: Compound concentration required to reduce the cell proliferation of human acute B-lymphoblastic leukemia CCRF-SB cells by 50%, using MTT method; assay type: functional, cell-based
Method in brief: (§1)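 Leukemia/lymphoma cells in exponential growth resuspended at 1 × 10^5 cells/mL in RPMI 1640 (10% FCS, antibiotics) with serial dilutions of drug (DMSO stock 200 µM diluted in medium). Viability by MTT after 96 h at 37 °C, 5% CO2. Growth expressed as % of untreated controls; IC50 by linear regression. Controls underwent ≥3 rounds of multiplication. Mean of three independent determinations.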

HeLa [2] = test: Compound concentration required to reduce the cell proliferation of cervix carcinoma Hela cells by 50%, using MTT method; assay type: functional, cell-based; conditions: Homo sapiens
Method in brief: (§2)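 Solid-tumor cells in exponential growth seeded at 5 × 10^4 cells/mL in their own medium with 10% FCS, allowed to adhere 16 h, then serially diluted drug added (DMSO stock 200 µM diluted in medium). MTT viability read 4 days later, 37 °C, 5% CO2. IC50 by linear regression from % of untreated control growth. Three independent determinations.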

HEp-2 [3] = test: Compound concentration required to reduce the cell proliferation of larynx carcinoma cells by 50%, using MTT method; assay type: functional, cell-based; conditions: Homo sapiens; method in brief: as §2
CCRF-CEM [4] = test: Compound concentration required to reduce the cell proliferation of human acute T-lymphoblastic leukemia CCRF-CEM cells by 50%, using MTT method; assay type: functional, cell-based; method in brief: as §1
MT4 [5] = test: Compound concentration required to reduce the cell proliferation of human CD4+T cells by 50%, using MTT method; assay type: functional, cell-based; method in brief: as §1
CCRF-CEM [6] = test: Compound concentration required to reduce the cell proliferation of human acute T-lymphoblastic leukemia CCRF-CEM cells by 50%, using MTT method.; assay type: functional, cell-based; method in brief: as §1
HeLa [7] = test: Compound concentration required to reduce the cell proliferation of cervix carcinoma Hela cells by 50%, using MTT method.; assay type: functional, cell-based; conditions: Homo sapiens; method in brief: as §2
MT4 [8] = test: Compound concentration required to reduce the cell proliferation of human CD4+T cells by 50%, using MTT method.; assay type: functional, cell-based; method in brief: as §1
CCRF-SB [9] = test: Compound concentration required to reduce the cell proliferation of human acute B-lymphoblastic leukemia CCRF-SB cells by 50%, using MTT method.; assay type: functional, cell-based; method in brief: as §1
HEp-2 [10] = test: Compound concentration required to reduce the cell proliferation of larynx carcinoma cells by 50%, using MTT method.; assay type: functional, cell-based; conditions: Homo sapiens; method in brief: as §2
HepG2 = test: Antitumor activity against human hepatocellular carcinoma HepG2 cells; assay type: functional, cell-based; method in brief: as §2
IMR-32 = test: Antitumor activity against human neuroblastoma IMR32 cells; assay type: functional, cell-based; method in brief: as §2
SK-MES-1 = test: Antitumor activity against human lung squamous carcinoma SK-MES-1 cells; assay type: functional, cell-based; method in brief: as §2
G-361 = test: Antitumor activity against human skin melanoma G-361 cells; assay type: functional, cell-based; method in brief: as §2
MT4 [11] = test: Antitumor activity against human CD4+T cells expressing the TAT gene of HTLV-1 MT-4 cells; assay type: functional, cell-based; method in brief: as §1
CCRF-SB [12] = test: Antitumor activity against human acute B-lymphoblastic leukemia CCRF-SB cells; assay type: functional, cell-based; method in brief: as §1
DU-145 = test: Antitumor activity against human prostate carcinoma DU145 cells; assay type: functional, cell-based; method in brief: as §2
[13] = Compound concentration required to reduce the cell proliferation of Wild type and Drug- resistant KB subclones passaged in the presence of doxorubicin 0.09 uM by 50%; assay type: functional; conditions: Homo sapiens
Method in brief: (§3)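 Cells seeded at 5 × 10^4 cells/mL, adhered 16 h, exposed to serial drug dilutions; MTT after 4 days. IC50 by linear regression versus untreated controls; mean ± SD of three independent determinations.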

C8166 = test: Antitumor activity against […] human acute T-lymphoblastic leukemia C8166 cells; assay type: functional, cell-based; method in brief: as §1
[14] = Compound concentration required to reduce the cell proliferation of Wild type and Drug- resistant human nasopharyngeal carcinoma KB cells by 50%; assay type: functional, cell-based; method in brief: as §3
[15] = (§4) Cytotoxicity for Peripheral blood Lymphocytes; assay type: functional; conditions: Homo sapiens
Method in brief: (§5)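 Human PBL from HIV-negative donors, isolated on Ficoll-Hypaque. Resting cells (1 × 10^6/mL) exposed up to 3 days to serial drug dilutions, washed, PHA-stimulated 24 h, diluted to 1 × 10^5/mL with PHA and IL-2, viability read after 6 days at 37 °C. Alternatively, PBL stimulated with PHA (2.5 µg/mL) 24 h, then grown with PHA, IL-2 (50 U/mL) and drug, and viable cells counted at day 6. Mean ± SD, three experiments.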

ACHN = test: Antitumor activity against human renal adenocarcinoma ACHN cells; assay type: functional, cell-based; method in brief: as §2
5637 = test: Antitumor activity against human bladder carcinoma 5637 cells; assay type: functional, cell-based; method in brief: as §2
SK-MEL-28 = test: Antitumor activity against human skin melanoma […] cells; assay type: functional, cell-based; method in brief: as §2
Raji = test: Antitumor activity against human Burkitt lym phoma Raji cells; assay type: functional, cell-based; method in brief: as §1
HT-29 = test: Antitumor activity against human colon adenocarcinoma HT-29 cells; assay type: functional, cell-based; method in brief: as §2
CCRF-CEM [16] = test: Antitumor activity against human acute T-lymphoblastic leukemia CCRF-CEM cells; assay type: functional, cell-based; method in brief: as §1
MT4 [17] = test: Antitumor activity against […] human acute T-lymphoblastic leukemia MT-4 cells; assay type: functional, cell-based; method in brief: as §1
[18] = Effect on the proliferation Wild -type and Drug- resistant KB subclones passaged in the presence of vincristine 0.02 uM; assay type: functional, Homo sapiens; method in brief: as §3
CRL-7065 cell line = test: Antitumor activity against human foreskin fibroblasts CRL7065 cells; assay type: functional, cell-based; method in brief: as §2
MCF7 = test: Antitumor activity against human breast adenocarcinoma MCF-7 cells; assay type: functional, cell-based; method in brief: as §2
MOLT-4 = test: Antitumor activity against human acute T-lymphoblastic leukemia MOLT-4 cells; assay type: functional, cell-based
[19] = system: Panel leukemia (Carcinoma cell lines); test: Cytotoxicity for lymphoblastoid cell lines; assay type: functional; conditions: Homo sapiens
[20] = as §4; assay type: functional; conditions: Homo sapiens; method in brief: as §5; remark: listed apart in the source
HEp-2 [21] = test: Antitumor activity against larynx carcinoma Hep-2 cells; assay type: functional, cell-based; conditions: Homo sapiens; method in brief: as §2
WIL2-NS [22] = test: Anti tumor activity against human splenic B-lympho blastoid Wil2-NS cells; assay type: functional, cell-based; method in brief: as §1
HeLa [23] = test: Antitumor activity against cervix carcinoma Hela cells; assay type: functional, cell-based; conditions: Homo sapiens; method in brief: as §2
[24] = Compound concentration required to reduce the cell proliferation of Wild type and drug-resistant KB subclones passaged in the presence of etoposide 7 uM by 50%; assay type: functional; conditions: Homo sapiens; method in brief: as §3
WIL2-NS [25] = test: Antitumor activity against human splenic B-lympho blastoid Wil2-NS cells; assay type: functional, cell-based; method in brief: as §1

| IC50 (CCRF-CEM [6]) | IC50 (HeLa [7]) | IC50 (CCRF-SB [9]) | IC50 (HepG2) | IC50 (IMR-32) | IC50 (SK-MES-1) | IC50 (G-361) | IC50 (CCRF-SB [12]) | IC50 (DU-145) | IC50 (C8166) | IC50 (ACHN) | IC50 5637 | IC50 (SK-MEL-28) | IC50 (Raji) | IC50 (HT-29) | IC50 (CCRF-CEM [16]) | SMILES | IC50 (MT4 [8]) | IC50 (HEp-2 [10]) | IC50 (MT4 [11]) | IC50 (MT4 [17]) | also measured |
| --- | --- | --- | --- | --- | --- | --- | --- | --- | --- | --- | --- | --- | --- | --- | --- | --- | --- | --- | --- | --- | --- |
| – | – | – | – | – | – | – | – | – | – | – | – | – | – | – | – | Nc1cc2nc3ccccc3oc-2cc1=O | – | – | – | – | IC50 (CCRF-SB [1]): 1000 nM; IC50 (HeLa [2]): 2700 nM; IC50 (HEp-2 [3]): 1800 nM; IC50 (CCRF-CEM [4]): 2000 nM; IC50 (MT4 [5]): 1200 nM |
| 19000 nM | 13000 nM | 9000 nM | – | – | – | – | – | – | – | – | – | – | – | – | – | O=c1ccc2nc3ccccc3oc-2c1 | 11000 nM | 14200 nM | – | – | – |
| – | – | – | 50 nM | 10 nM | 40 nM | 10 nM | 9 nM | 40 nM | 100 nM | 10 nM | 10 nM | 210 nM | 40 nM | 250 nM | 10 nM | O=c1cc2oc3ccccc3nc-2c2cccnc12 | – | – | 10 nM | 10 nM | IC50 [13]: 40 nM; IC50 [14]: 100 nM; CC50 [15]: 5000 nM; IC50 [18]: 60 nM; IC50 (CRL-7065 cell line): 500 nM; IC50 (MCF7): 230 nM; IC50 (MOLT-4): 40 nM; CC50 [19]: 40 nM; CC50 [20]: 30 nM; IC50 (HEp-2 [21]): 40 nM; IC50 (WIL2-NS [22]): 50 nM; IC50 (HeLa [23]): 200 nM; IC50 [24]: 20 nM |
| > 50000 nM | 8200 nM | 3600 nM | – | – | – | – | – | – | – | – | – | – | – | – | – | CC(=O)Nc1cc2nc3ccccc3oc-2cc1=O | 9500 nM | 1400 nM | – | – | – |
| – | – | – | 110 nM | 530 nM | 800 nM | 220 nM | 80 nM | 610 nM | 410 nM | 1920 nM | 150 nM | 810 nM | 30 nM | 10000 nM | 70 nM | O=c1cc2sc3ccccc3nc-2c2cccnc12 | – | – | 80 nM | 80 nM | IC50 (WIL2-NS [25]): 150 nM; IC50 (CRL-7065 cell line): 810 nM; IC50 (MCF7): 650 nM; IC50 (MOLT-4): 140 nM; IC50 (HEp-2 [21]): 100 nM; IC50 (HeLa [23]): 600 nM |
